# Bioassay records deposited in PubChem BioAssay by The Scripps Research Institute Molecular Screening Center.
# NR2E3 ag-1 = agonists of human nuclear receptor NR2E3. GST-NR2E3/biotin-RetCOR TR-FRET, 1536-well. inhibition of corepressor binding, % at 4.78 µM. 320,000 tested, 0.12% active;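 active means percent inhibition above the cutoff of mean plus 3 SD of all tested compounds, set per screening campaign, cut at about 20% in these data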;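 further: 0% = DMSO wells and 100% = biotin wells as full block of FRET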
#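 Test system: GST-NR2E3 and biotin-RetCOR proteins | Quantity: 1.35 nM GST-tagged NR2E3 final | Medium: Tris pH 7.5 | Also added: 7 nM biotin-RetCOR | Dosing: Compound at 4.8 µM, single dose | Timing: 5 h at 4 °C | Detection: Time-resolved FRET | Read-out basis: Percent inhibition | Benchmarks: Biotin wells as high control, 0.6% DMSO wells as low control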
# SMARCA2 act = activators of SMARCA2 function; MG213 cells, MMTV-luciferase reporter, dexamethasone, overnight; AID 652017; activation, % at 9.1 µM; 370,000 tested, 1% active; in the data active means activation above about 7.8%;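 further: 0% = vehicle wells and 100% = reference activator wells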
# NR2F2 inh = blocks human COUP-TFII nuclear receptor. P24468. HEK293T NGFI-A luciferase reporter, luminescence. inhibition, % at 8.6 µM. 370,000 tested, 0.7% active. AID 686940;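 active means inhibition above a per-plate cutoff, mean inhibition of test wells between control levels plus 3 SD, cut at about 38% in these data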;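 further: cells cotransfected with COUP-TFII expression vector driving the NGFI-A reporter; 0% = median of COUP-TF2 test wells and 100% = reporter-only cells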
# Target sequence (P24468 whole entry, looked up): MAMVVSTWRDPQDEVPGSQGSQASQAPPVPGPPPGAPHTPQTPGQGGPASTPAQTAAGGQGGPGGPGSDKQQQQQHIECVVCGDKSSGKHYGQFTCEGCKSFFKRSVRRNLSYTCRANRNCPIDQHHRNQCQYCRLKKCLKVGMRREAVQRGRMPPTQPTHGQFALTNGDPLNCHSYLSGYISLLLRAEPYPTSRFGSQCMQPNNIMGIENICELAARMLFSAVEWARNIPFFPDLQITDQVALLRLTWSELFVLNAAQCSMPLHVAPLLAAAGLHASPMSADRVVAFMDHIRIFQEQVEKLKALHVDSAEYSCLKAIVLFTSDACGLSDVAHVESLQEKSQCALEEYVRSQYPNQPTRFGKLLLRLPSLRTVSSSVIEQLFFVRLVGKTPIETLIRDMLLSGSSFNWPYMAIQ
# NR2E3 ag-2 = agonists of human NR2E3 nuclear receptor | CHO-S Gal4-NCOR/VP16-NR2E3 two-hybrid, luciferase | Q9Y5X4 | inhibition of corepressor binding, % at 3.98 µM | 360,000 tested, 0.35% active;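 active means inhibition above the mean of all tested compounds plus 3 SD, cut at about 70% in these data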;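 further: 0% = DMSO with NR2E3 transfected cells and 100% = cells lacking NR2E3 construct; higher means lower luciferase signal from less NR2E3 corepressor binding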
# GalR3 antagonist = antagonists of human GalR3; 360,000 tested, 0.44% active; O60755; AID 651719; HEK293 GalR3-CNG cAMP membrane potential fluorescence; galR3 body fused to GalR1 C-terminus; inhibition, % at 3 µM;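 active means inhibition above the screen-wide average plus 3 SD, cut at about 13% in these data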;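 further: forskolin and galanin both at EC90 stimulate the cells; cAMP rise reported by CNG channel membrane potential dye signal; 0% = forskolin plus galanin with DMSO and 100% = forskolin alone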
# SMARCA2 act conf = SMARCA2 activation, confirmation screen. shares compounds with SMARCA2 act. MG213 cells, MMTV-luciferase with dexamethasone, luminescence, overnight; MG213 cells expressing E1A, Rb sequestered; DMSO wells 0%, reference activator 100%. activation, % at 9.1 µM. 3,500 tested, 30% active;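 active means activation above its plate's cutoff, the mean activation of tested wells plus 3 SD, cut at about 7.9% in these data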
# GAL4-VP16 Luc = GAL4-VP16 reporter activation counter-screen; activation, % at 9.1 µM; 3,500 tested, 41% active; shares compounds with SMARCA2 act; HEK293 GAL4-VP16 pG5luc reporter, luciferase luminescence; scaled: DMSO wells 0%, SAHA wells 100%;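 active means activation above the solvent-only control well mean plus 3 SD, averaged across control plates, cut at about 5.2% in these data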
# The depositor's hits bear a star; / = no result shown. A selection: hits, their analogues and other compounds. The true share with any hit is near 2.2%.
SMILES,NR2E3 ag-1,SMARCA2 act,NR2F2 inh,NR2E3 ag-2,GalR3 antagonist,SMARCA2 act conf,GAL4-VP16 Luc
Cc1cc(C)nc(Sc2nc(Cl)nc(N(c3ccccc3)c3ccccc3)n2)n1,2,8.3*,-13,-8,2,9.2*,1
C/C(=N\Nc1ccccn1)c1ccc(C#N)cc1,-2,2,-10,-46,-1,/,/
Cc1cc(C)c2nc(N3C(=O)C(O)=C(C(=O)c4ccco4)C3c3ccco3)sc2c1 (stereo not drawn),12,-1,-35,-27,7,/,/
Cc1ocnc1C(=O)Nc1ccc(Cl)cc1,3,9.3*,-31,-75,-4,6,5
CCCCCCCCN1C(=O)[C@@H](CC(=O)NCc2cccs2)C[C@@]2(C(=O)OC)C1=C[C@H](C(C)C)O[C@@H]2C1CC1,/,-4,12,/,/,/,/
CN1C(=O)/C(=C/c2cn(CC(=O)NCc3ccco3)c3ccccc23)NC1=S,0,-1,5,/,-3,/,/
CCN(CC)c1c([N+](=O)[O-])ncn1C,4,0,2,-1,-1,/,/
CC1CCCCN1CCCNC(=O)c1ccc2nc(N3CCCCC3)sc2c1 (stereo not drawn),3,17*,-75,-103,3,9.4*,9.8*
COC(=O)[C@@H](NC(=O)c1ccccc1OC1CCN(S(C)(=O)=O)CC1)C(C)C,-3,-1,10,-8,-14,/,/
Cc1ccc2cccc(N=Cc3c(C)[nH]n(-c4ccccc4)c3=O)c2n1,-1,14*,10,-23,-11,-13,8.1*
CC(=O)c1cnc2cc(-c3ccc(C)cc3)nn2c1C,0,10*,-18,-101,-11,3,9.9*
COCCCN1C(=O)[C@H](CC(=O)NCc2ccc(C)o2)[C@]2(C(=O)OC)CCCCC=C12,/,-1,-4,/,/,/,/
Cc1nc(NC(=O)/C=C/c2ccco2)sc1C,1,10*,-34,-93,-7,7,7.6*
COc1ccc(-n2c(C(C)n3nc(C)c([N+](=O)[O-])c3C)n[nH]c2=S)cc1 (stereo not drawn),2,-1,-2,-4,-1,/,/
CCSc1nnc(NC(=O)/C=C/c2ccco2)s1,1,10*,-25,-22,-6,6,7.8*
COC(=O)c1sc2nc(C)cc(C)c2c1N,0,1,-7,-47,-4,/,/
CCCN1CCN(CCCNC(=O)c2ccc3nc(N4CCC(C)CC4)sc3c2)CC1,5,2,-8,-104,-4,/,/
COc1ccc(/C=N/NC(=O)c2ccc(=O)[nH]n2)cc1OC,0,4,-7,-5,-4,/,/
Cc1ccc(-c2nnc(-c3cc(C)on3)o2)cc1,3,9.0*,-28,-112,-5,7,9.2*
Cc1ccc(NC(=O)c2ccc(C)c(NC3=NC4CS(=O)(=O)CC4S3)c2)cc1C (stereo not drawn),0,-3,4,-6,/,/,/
C(=N\Nc1ncnc2ccccc12)/c1ccccc1,0,9.2*,-52,-101,-4,11*,9.1*
Cc1ccc2nc(-c3ccc(F)cc3)c(Cc3cccc(F)c3)n2c1,/,8.6*,-27,/,-9,3,1
C=C1C(=O)[C@]23C[C@H]1CCC2[C@]1(C)C(=O)CC[C@@](C)(C(=O)O)C1C[C@@H]3O (stereo partly drawn),/,31*,-9,24,-5,47*,0
C=CCN1C(=O)c2n[nH]c(COC)c2C1c1ccc(C)cc1 (stereo not drawn),/,-6,8,/,1,/,/
COc1cccc(-c2cc3nc4c(c(NCC(C)(C)CN(C)C)n3n2)CCCC4)c1,-1,-3,4,-22,-2,/,/
SMILES,NR2E3 ag-1,SMARCA2 act,NR2F2 inh,NR2E3 ag-2,GalR3 antagonist,SMARCA2 act conf,GAL4-VP16 Luc
Cc1cccc(NC(=O)CN(C)C(=O)c2ccc3ccccc3n2)c1C,/,0,-8,-11,2,/,/
Clc1cccc(/C=N/Nc2ncnc3ccccc23)c1,3,10.0*,-34,-109,-5,14*,15*
Cc1ccc(C)n1-c1ccc(-n2cnnn2)cc1,0,0,3,8,-5,/,/
COc1cc(OC)c(-c2nn3c(C4CCCCC4)nnc3s2)cc1OC,2,8.3*,-40,-4,0,0,2
COc1c(C(=O)Nc2nccs2)ccc2ccccc12,0,10*,-30,-145,-11,10*,11*
COc1ccc(/C=N\NC(=O)c2ccc(=O)[nH]n2)cc1O,-2,12*,-11,26,0,-1,0
COC(=O)c1ccc2nc(-c3ccc(F)cc3)c(Cc3ccccc3C(F)(F)F)n2c1,/,9.1*,-5,-3,-6,-1,-1
Cc1cc(-c2n[nH]c(=S)n2N=Cc2cc(Br)ccc2F)n[nH]1,/,1,-10,/,/,/,/
Oc1csc(Cc2nc(-c3ccccc3F)cs2)n1,2,10*,-24,-66,1,17*,7.0*
CSC1=Nc2ccccc2N=C(N2CCCC2)C1,/,0,0,/,-4,/,/
CCc1ccc(C(O)c2ncc(-c3ccccc3F)[nH]2)cc1 (stereo not drawn),/,13*,-40,-75,-6,5,5
CCn1cc(C(=O)O)c(=O)c2cc(F)c(N3CCN(C(=S)NC(=O)c4ccccc4Cl)CC3)cc21,5,9.1*,-7,-20,-7,3,2
CCOC(=O)[C@]12CCCC=C1N(CCCOC)C(=O)[C@@H]2CC(=O)N1CCCCC1,/,-1,2,/,/,/,/
Nn1c(SCC(=O)Nc2cccc3ccccc23)nnc1-c1cc(-c2ccc(Cl)cc2)n[nH]1,/,-2,-1,/,/,/,/
Cc1cccc(OCCn2c(=O)n(C)c3ccccc32)c1,4,8.9*,-34,-134,-1,19*,12*
C=C(c1ccc(OC)cc1)c1ccc(OC)cc1,2,9.3*,3,-25,-9,2,2
COC(=O)C1=C(C)N(Cc2cccc(C(F)(F)F)c2)C(=NCc2ccc3c(c2)OCO3)NC1CCc1ccccc1 (stereo not drawn),/,-2,0,/,-5,/,/
Cc1cc(C)n2nc(C(=O)NCc3ccccc3)cc2n1,-1,0,4,-20,-3,/,/
Cc1c(NC(=O)C(C)OC(=O)c2cccnc2)c(=O)n(-c2ccccc2)n1C (stereo not drawn),-1,8.3*,9,12,-6,-2,0
Cc1ccc2nc(-c3cccc(Br)c3)c(Cc3ccsc3)n2c1,/,9.5*,-56,/,-6,9.7*,8.9*
Cc1cccc(OCCCN2CCCCCC2)c1,4,3,13,-6,-5,/,/
CCCCC[n+]1ccn(-c2nc3ccccc3nc2[N-]S(=O)(=O)c2ccccc2)c1,4,-3,12,-3,-5,/,/
